High-throughput results deposited in PubChem BioAssay by The Scripps Research Institute Molecular Screening Center.
ABHD4 inh – inhibits mouse alpha/beta hydrolase domain 4; Q8VD66; purified mABHD4, FP-Rh probe fluorescence polarization; inhibition, % at 8.92 µM; actives 0.54% (n = 370,000);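 active means inhibition exceeding the mean over every tested compound plus 3 SD, cut at about 30% in these data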;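 further: 0% = plate median of compound wells and 100% = S159A mutant with DMSO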
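Assay system: mouse ABHD4 enzyme, wild type / Also added: fluorescent activity-based probe FP-Rh / Doses: single nominal dose of 8.92 µM, 0.89% DMSO final / Timing: 45 min compound pre-incubation plus 60 min probe step, 25 °C / Signal: FP readout, ex 525 nm / em 598 nm / Control set: S159A mutant/DMSO as 100%, compound-well median as 0%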
TCR CD3 inh – blocks the human TCR-CD3 interaction; AID 651800; TAMRA-labeled TCR probe fluorescence, biochemical; actives 0.37% (n = 360,000); inhibition, % at 9.4 µM; in the data active means inhibition above about 19%;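 further: recombinant mutant TCR 2C K166C tagged with TAMRA read by polarization; 0% = receptor in buffer alone and 100% = receptor with positive control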
rCAG binder – r(CAG) repeat RNA binding; TO-PRO-1 dye displacement fluorescence; inhibition, % at 3 µM; actives 1.3% (n = 370,000); AID 651821;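 active means inhibition above the plate cutoff, the mean of all test compounds on that plate plus 3 SD, cut at about 35% in these data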;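 further: 0% = DMSO alone and 100% = 100 µM mitoxantrone as full dye displacement; higher means more dye released from RNA so lower well fluorescence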
PRMT1 inh – inhibitors of human PRMT1; Q99873; recombinant PRMT1, activity-based probe fluorescence polarization; inhibition, % at 2.79 µM; actives 1.3% (n = 370,000); AID 652257;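 active means inhibition above about 21% made by adding two undisclosed values, limit read from the data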
SIAE primary – human SIAE inhibition, primary screen; SIAE FP-Rh probe binding, fluorescence polarization; Q9HAT2; actives 0.69% (n = 370,000); inhibition, % at 9.66 µM; AID 1053197;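 active means inhibition above a cutoff: mean of compounds within the control limits plus 3 SD of those, cut at about 17% in these data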;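 further: 0% = plate median of compound wells and 100% = probe without SIAE protein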
Target sequence (Q9HAT2 whole entry, looked up): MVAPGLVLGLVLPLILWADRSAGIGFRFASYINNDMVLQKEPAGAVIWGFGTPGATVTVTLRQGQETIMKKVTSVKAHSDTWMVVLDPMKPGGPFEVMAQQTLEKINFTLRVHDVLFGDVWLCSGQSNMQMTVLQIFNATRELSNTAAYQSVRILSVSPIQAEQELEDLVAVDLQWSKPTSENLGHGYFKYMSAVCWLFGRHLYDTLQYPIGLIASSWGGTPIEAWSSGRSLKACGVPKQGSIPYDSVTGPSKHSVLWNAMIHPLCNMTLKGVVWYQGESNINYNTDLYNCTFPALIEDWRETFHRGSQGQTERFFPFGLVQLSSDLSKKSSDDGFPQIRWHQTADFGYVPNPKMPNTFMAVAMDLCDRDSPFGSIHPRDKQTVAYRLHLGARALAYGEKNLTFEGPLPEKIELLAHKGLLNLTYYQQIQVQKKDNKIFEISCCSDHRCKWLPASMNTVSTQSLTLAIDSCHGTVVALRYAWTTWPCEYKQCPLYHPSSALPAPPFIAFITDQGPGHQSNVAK
* hit, by the source's call; nt = not tested or not shown. Only some compounds are listed: those with a hit (about 3.3% of all), similar ones and a draw of the others.

SMILES	ABHD4 inh	TCR CD3 inh	rCAG binder	PRMT1 inh	SIAE primary
COc1ccc2nc(Nc3sc4c(c3C(N)=O)CCCC4)sc2c1	22.0	-7.3	33.3	45.5*	-33.6
Oc1c(CNc2ccccc2)cc(COCc2ccccc2)c2cccnc12	8.1	-4.0	7.6	-3.3	19.2*
CC(=O)N1CCc2c(sc(NC(=O)C3CC3)c2-c2nc3ccccc3s2)C1	-2.7	2.7	18.2	29.5*	-21.4
CCCCC1=CC2=CC(=O)C(C)(OC(=O)c3cccs3)C(=O)C2=CO1 (stereo unspecified)	21.9	6.5	36.6*	7.1	1.6
CCC(COC(=O)c1ccccc1)Oc1cc(NCc2ccccc2)c2ncn(C(C)C)c2c1 (stereo unspecified)	31.0*	1.5	0.2	3.6	7.2
Cc1ccc(/C=C2\C(=O)ON=C2c2ccccc2)o1	9.5	6.0	-2.1	3.3	7.5
O=c1[nH]c2cc3c(cc2cc1CN(Cc1nnnn1CC1CCCO1)C1CCCCC1)OCO3 (stereo unspecified)	1.8	-2.0	-11.3	23.2*	-7.8
CCCC(=O)Nc1ccc2oc(-c3cncc(Br)c3)nc2c1	0.7	-3.4	-0.8	-2.9	2.1
O=C(CSc1nc2ccccc2s1)Nc1ccc(N2CCOCC2)c(Cl)c1	-0.2	-0.4	-0.7	-0.1	1.7
CCCN1CCS(=O)(=O)N(Cc2cn(Cc3ccc(OC)cc3)nn2)C(C(=O)OC)C1 (stereo unspecified)	-1.1	nt	0.5	-2.5	3.9
Nn1c(SCC(=O)NC2CCCCC2)nnc1-c1cc(-c2ccc(Cl)cc2)n[nH]1	-4.0	nt	8.0	2.0	2.9
COP(=O)(CC(=O)O)C(CC(C)C)NC(=O)OCc1ccccc1 (stereo unspecified)	1.1	nt	3.8	2.0	-1.0
COc1ccc(CCNCC(O)COc2cccc(C)c2)cc1OC (stereo unspecified)	-2.5	nt	1.0	-2.7	-2.2
CCN(CC)Cc1c(O)ccc2c1O/C(=C\C=C\c1ccccc1)C2=O	2.8	7.8	-38.8	19.3	-4.9
O=c1cc(-c2ccc(O)cc2)oc2c(-c3c(O)cc(O)c4c(=O)cc(-c5ccc(O)cc5)oc34)c(O)cc(O)c12	-15.0	11.6	94.4*	-0.2	-24.0
O=C(N/N=C/c1cc(Cl)cc(Cl)c1O)c1ccncc1	11.9	-1.0	-42.1	23.6*	3.8
CC(C)(C)N1Cc2nnn(Cc3ccccc3)c2-c2ccccc2S1(=O)=O	2.1	nt	-0.4	2.2	-1.9
O=C1C=CC2(O[C@H](c3ccccc3)[C@@H](c3ccccc3)O2)[C@H](Sc2ccccc2O)C1	7.5	-4.4	13.4	96.5*	8.7
CC(C)(C)CCN1C[C@@H]2C(CNC(=O)c3cc(Cl)cc(Cl)c3)[C@@H]2C1 (stereo partly specified)	1.5	nt	nt	-7.6	-2.0
COc1cc(C(=O)Nc2nc(C)c(Cc3ccc4c(c3)OCO4)s2)cc(OC)c1OC	-0.8	-0.8	7.6	22.7*	-8.6
Cn1ccnc1SCC(=O)Nc1sccc1C#N	0.8	1.5	15.2	22.3*	0.6
N#Cc1ccc(S(=O)(=O)N2CCN(C(=O)c3cn(-c4ccccc4)nc3-c3cccnc3)CC2)cc1	4.6	4.6	3.5	-1.0	13.4
CC(=O)NC1C(=O)N=C(SC(C)C(=O)Nc2cccc(Cl)c2)NC1=O (stereo unspecified)	1.1	4.9	2.7	22.2*	-7.5
Cc1ccc(NC(=O)CC2SC(=O)N(c3ccccc3)C2=O)cc1 (stereo unspecified)	-4.0	-18.0	36.6*	13.5	5.0
COc1ccccc1NC(=S)c1ccccc1	-10.9	-3.4	3.6	22.7*	3.6
SMILES	ABHD4 inh	TCR CD3 inh	rCAG binder	PRMT1 inh	SIAE primary
COc1ccc2c(c1)CN1CN(Cc3ccc(F)cc3)S(=O)(=O)CC21 (stereo unspecified)	-12.1	nt	3.0	-1.2	-2.0
CCN1C(=O)/C(=C2\SC(=S)N(NC(=O)c3cccnc3)C2=O)c2ccccc21	8.8	-3.4	15.3	21.4*	2.6
CC(=O)N1CCc2cc(S(=O)(=O)CCC(=O)Nc3ccccc3F)ccc21	-3.1	2.2	2.9	1.9	0.9
CC(NC(=O)C1CCN(CCOc2ccc(Cl)cc2)CC1)c1cccc2ccccc12 (stereo unspecified)	2.6	-7.7	1.1	-3.4	10.4
O=c1[nH][nH]c2cc(=O)n(-c3ccc(Cl)cc3)nc12	53.7*	13.8	43.4*	12.3	15.3
C=CCSC1=N/C(=C\c2ccc3c(c2)OCO3)C(=O)S1	9.1	1.7	6.0	2.9	-0.4
N#CC1=C(SCC(=O)Nc2cccc3cccnc23)NC(=O)C(C#N)C12CCCCC2 (stereo unspecified)	0.0	6.3	48.0*	3.4	-3.3
Cc1ccc(NNC(=O)c2ccno2)cc1C	-2.9	-5.2	-3.9	23.3*	-1.7
CC(C)(C)C(=O)OC12CCCN(C1)/C(=C/c1ccncc1)C2 (stereo unspecified)	-0.1	nt	-1.2	0.1	-6.5
O=C(CCc1c[nH]c2ccccc12)N1CCN(c2ccc(O)cc2)CC1	14.2	1.4	5.4	22.2*	4.8
N#Cc1ccc(CSc2nc3sc4c(c3c(=O)n2-c2ccc(Br)cc2)CCCC4)cc1	-3.1	nt	6.4	1.6	4.9
CC(C)c1ccc(C(=O)Nc2cc(Cl)ccc2C(=O)O)cc1	-29.1	nt	nt	-0.1	-26.9
COC(=O)C1C(O)=C(C=Nc2ccccc2)C(=O)CC1(C)C (stereo unspecified)	0.7	1.1	-4.7	0.3	10.4
O=c1[nH]nc(CNc2ccc(C(F)(F)F)cc2)c2ccccc12	-12.3	5.5	2.2	-1.4	-6.0
O=C(Nc1ccc2c(c1)OCO2)NC1CCCCN(Cc2cccc(Cl)c2)C1=O (stereo unspecified)	2.2	nt	3.9	3.3	0.4
C=CCn1c(-c2ccc(OC)cc2)csc1=Nc1c(C)n(C)n(-c2ccccc2)c1=O	-9.8	-3.9	-11.4	-3.4	-1.1
COc1cc(C(=O)N/N=C/c2cn(Cc3cccc(F)c3)c3ccccc23)ccc1O	5.3	-6.3	18.9	7.4	29.5*
S=C(NCCCc1cnc[nH]1)NCCCN(Cc1ccccc1)c1ccc(Br)cn1	0.5	-3.4	1.6	2.1	9.0
COc1[nH]c(/N=C/c2ccccc2)c(C#N)c1C#N	117.8*	135.5*	-137.9	59.2*	112.0*
CC(C)(C)n1cnc2cc(NCc3cccs3)ccc21	1.2	3.3	-5.5	0.4	5.0
O=C1NN(c2ccccc2)C(=O)/C1=C/c1ccc(Sc2ccc(Cl)cc2)o1	9.3	-4.7	31.0	18.8	8.8
Cc1cc(CNC(=O)c2cccc3c2C(=O)c2ccc(-c4ccc(F)cc4OCc4ccccc4)cc2S3(=O)=O)c(C(F)(F)F)o1	-9.3	-8.0	42.9*	3.7	-26.6
CCCCNC(=O)C[C@H]1C[C@@]2(C(=O)OC)C(=C[C@H](C(C)C)O[C@@H]2C2CC2)N(CCc2ccc(OC)c(OC)c2)C1=O	3.2	nt	0.7	-1.2	4.6
COc1ccc(O)c(/C=N/c2sc(C)c(C)c2C#N)c1	0.9	6.9	3.1	24.1*	7.3
